Results taken from ChEMBL document CHEMBL1139927, “A new class of nifuroxazide analogues: synthesis of 5-nitrothiophene derivatives with antimicrobial activity against multidrug-resistant Staphylococcus aureus” (2007).
Converted amounts (≈) assume the structure as drawn.

Assays:
Assay type in all cases: functional
Staphylococcus aureus [1] = experiment: Antimicrobial activity against multidrug-resistant Staphylococcus aureus 3SP/R33 after 18 hrs by serial dilution test; conditions: 3SP/R33, 18 h
Outline: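 Broth twofold macro-dilution in Tryptic Soy Broth. Inoculum came from fresh cultures grown on plate count agar for 18 h at 35 °C and was adjusted to McFarland no. 1. Compound stocks were made in DMSO (2–5% in assay), with ethanol as co-solvent, and diluted in TSB. Tubes were incubated at 35 °C for 18 h. MIC = lowest concentration giving no visible growth; run in quadruplicate.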

Staphylococcus aureus [2] = experiment: Antimicrobial activity against Staphylococcus aureus ATCC 25923 after 18 hrs by serial dilution test; conditions: ATCC 25923, 18 h
Outline: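 Twofold broth macro-dilution in Tryptic Soy Broth. Inoculum taken from fresh 18 h, 35 °C cultures on plate count agar and adjusted to McFarland no. 1. Compounds prepared as DMSO stocks and diluted in TSB, with ethanol as co-solvent and 2–5% DMSO in the assay. Tubes incubated at 35 °C for 18 h and read visually. MIC is the lowest concentration giving complete growth inhibition; run in quadruplicate.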

Staphylococcus aureus [3] = experiment: Antimicrobial activity against multidrug-resistant Staphylococcus aureus 3SP/R33 […] after 24 hrs; conditions: 3SP/R33, 24 h
Outline: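 MBC: 10 µL was taken from each tube that stayed clear in the broth dilution MIC test. Each aliquot was spread over the whole surface of a Müller–Hinton agar plate, and plates were incubated at 35 °C for 24 h to read bactericidal concentration.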

SMILES	MIC (Staphylococcus aureus [1])	MIC (Staphylococcus aureus [2])	MBC (Staphylococcus aureus [3])
O=C(N/N=C/c1ccc([N+](=O)[O-])s1)c1ccc(Cl)cc1	1.09 µg/mL (≈ 3.52 µM)	≤ 5.52 µM	2.18 µg/mL (≈ 7.04 µM)
CCCOc1ccc(C(=O)N/N=C/c2ccc([N+](=O)[O-])s2)cc1		≤ 24.3 µM	
O=C(N/N=C/c1ccc([N+](=O)[O-])s1)c1ccc(Cl)c(Cl)c1	0.63 µg/mL (≈ 1.83 µM)	≤ 2.21 µM	0.63 µg/mL (≈ 1.83 µM)
CCCCOc1ccc(C(=O)N/N=C/c2ccc([N+](=O)[O-])s2)cc1	10.3 µg/mL (≈ 29.7 µM)	≤ 35.4 µM	> 41.2 µg/mL
CCc1ccc(C(=O)N/N=C/c2ccc([N+](=O)[O-])s2)cc1	5.8 µg/mL (≈ 19.1 µM)	≤ 22.2 µM	> 92.8 µg/mL
CCCCc1ccc(C(=O)N/N=C/c2ccc([N+](=O)[O-])s2)cc1	12.7 µg/mL (≈ 38.3 µM)	≤ 40.7 µM	> 50.8 µg/mL
C=Cc1ccc(C(=O)N/N=C/c2ccc([N+](=O)[O-])s2)cc1	3.38 µg/mL (≈ 11.2 µM)	≤ 15.7 µM	> 54 µg/mL
CCCCNc1ccc(C(=O)N/N=C/c2ccc([N+](=O)[O-])s2)cc1	6.22 µg/mL (≈ 18 µM)	≤ 22.4 µM	> 49.8 µg/mL
CC(=O)c1ccc(C(=O)N/N=C/c2ccc([N+](=O)[O-])s2)cc1	0.11 µg/mL (≈ 0.347 µM)	≤ 0.44 µM	0.22 µg/mL (≈ 0.693 µM)
CC(C)c1ccc(C(=O)N/N=C/c2ccc([N+](=O)[O-])s2)cc1	5.02 µg/mL (≈ 15.8 µM)	≤ 28.6 µM	> 40.2 µg/mL
O=C(N/N=C/c1ccc([N+](=O)[O-])s1)c1ccc(I)cc1	5.55 µg/mL (≈ 13.8 µM)	≤ 14 µM	> 88.8 µg/mL
O=C(N/N=C/c1ccc([N+](=O)[O-])s1)c1ccc(Br)cc1	0.63 µg/mL (≈ 1.78 µM)	≤ 2.12 µM	0.63 µg/mL (≈ 1.78 µM)
O=C(N/N=C/c1ccc([N+](=O)[O-])s1)c1ccccc1	3.9 µg/mL (≈ 14.2 µM)	≤ 16.7 µM	≥ 125 µg/mL
CCCc1ccc(C(=O)N/N=C/c2ccc([N+](=O)[O-])s2)cc1	7.25 µg/mL (≈ 22.8 µM)	≤ 36.5 µM	> 29 µg/mL
